CHO parental Ca – counter-screen: ATP calcium response change in parental CHO cells; parental CHO-K1, ATP-induced calcium, Fluo-8 fluorescence; inhibition, % at 5.6 µM; 0.63% of 330,000 active;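 active = inhibition above that plate's mean sample inhibition plus 3 SD, cut at about 26% in these data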
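Material: parental CHO cells / Compound: single nominal dose of 5.6 µM per compound / Signal: Fluo-8 fluorescence / Replicates: singlicate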
GalR3 antagonist – human GalR3 antagonism; O60755; HEK293 GalR3-CNG cAMP membrane potential fluorescence; galR3 body fused to GalR1 C-terminus; inhibition, % at 3 µM; 0.44% of 360,000 active;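 active = inhibition above the screen-wide average plus 3 SD, cut at about 13% in these data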;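 also: forskolin and galanin both at EC90 stimulate the cells; cAMP rise reported by CNG channel membrane potential dye signal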
Target sequence (O60755 1-299 limits assumed): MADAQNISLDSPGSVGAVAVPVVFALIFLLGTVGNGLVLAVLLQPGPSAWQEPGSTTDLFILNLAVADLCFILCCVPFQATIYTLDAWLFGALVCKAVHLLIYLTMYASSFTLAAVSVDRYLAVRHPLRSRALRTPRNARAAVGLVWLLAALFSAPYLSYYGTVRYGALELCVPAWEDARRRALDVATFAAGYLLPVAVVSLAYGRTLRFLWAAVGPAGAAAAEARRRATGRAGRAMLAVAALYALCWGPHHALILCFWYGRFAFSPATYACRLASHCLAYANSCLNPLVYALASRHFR
GPR7 antag – human neuropeptides B/W receptor 1 antagonism; P48145; GPR7-expressing cells, fluorescence antagonist assay; inhibition, % at 4.4 µM; 1.1% of 290,000 active; in the data active = inhibition above about 16%, passing the limit was not always enough;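 also: cells stimulated with the agonist NPW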
Target sequence (P48145 whole entry, looked up): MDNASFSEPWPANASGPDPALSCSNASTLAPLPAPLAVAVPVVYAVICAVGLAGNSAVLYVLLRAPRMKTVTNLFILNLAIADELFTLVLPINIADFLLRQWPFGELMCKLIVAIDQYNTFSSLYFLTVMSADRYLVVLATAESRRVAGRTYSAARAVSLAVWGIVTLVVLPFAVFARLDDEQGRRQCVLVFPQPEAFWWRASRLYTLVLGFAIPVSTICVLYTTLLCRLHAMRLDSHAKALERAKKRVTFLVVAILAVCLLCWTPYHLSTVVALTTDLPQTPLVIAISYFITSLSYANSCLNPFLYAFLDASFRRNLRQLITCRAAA
OX1R antag-1 – blocks the human orexin 1 receptor. 1.8% of 330,000 active. inhibition, % at 6.6 µM. O43613. OX1R-expressing cells, FRET antagonist read-out. AID 485270; in the data active = inhibition mostly above about 38%, no sharp cut-off; inactive = mostly below about 40%
OX1R antag-2 – human HCRTR1 antagonism; O43613; CHO/OX1R cells, Fluo-8 calcium fluorescence, orexin A; inhibition, % at 5 µM; 0.43% of 330,000 active;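 active = inhibition above its plate's threshold, mean inhibition of all tested compounds on the plate plus 3 SD, cut at about 37% in these data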
GPR7 antag conf – human GPR7 antagonism, confirmation assay | inhibition, % at 4.4 µM | shares compounds with GPR7 antag | GPR7-expressing cells, calcium fluorescence antagonist mode | 52% of 2,400 active; in the data active = inhibition above about 24%;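 also: stimulated with the GPR7 agonist NPW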
MCHR1 antagonist – antagonizes human MCHR1, a GPR7 antagonist counter-screen. 62% of 2,400 active. inhibition, % at 4.4 µM. shares compounds with GPR7 antag. AID 2148. MCHR1-expressing cells, fluorescence antagonist assay; in the data active = inhibition above about 22%
Hits are given with their value; 0 = inactive; - = not tested or not shown. The list is not random: actives were taken first. Their share in the collection is about 3.1%.

SMILES	CHO parental Ca	GalR3 antagonist	GPR7 antag	OX1R antag-1	OX1R antag-2	GPR7 antag conf	MCHR1 antagonist
CC(C)CCNC(=O)C1CCN(S(=O)(=O)c2ccc3c(c2)CC(C)N3C(=O)C2CC2)CC1 (centres undefined)	0	0	25.1	0	0	0	0
Cc1ccc(N=Nc2c(N)[nH]n3c(=O)cc(C)nc23)cc1	0	0	0	0	0	-	-
COc1cc(OC)c(OC)cc1CN1CCSCC1	-	0	0	-	-	-	-
CCC1(CC)NC(=O)N(CC(=O)OCC(=O)Nc2ncc(Cl)cc2Cl)C1=O	0	0	-	0	0	-	-
Cc1ccc(-n2c(SCC(=O)N3CC(=O)Nc4ccccc43)nc3ccccc3c2=O)cc1	0	0	27.2	0	0	0	0
CCOC(=O)[C@]12CCC=C1N(Cc1ccc(Cl)cc1Cl)C(=O)[C@H](CC(=O)N1CCC(c3ccccc3)CC1)C2	-	0	-	-	-	-	-
O=c1[nH]c(C2CCN(S(=O)(=O)c3ccccc3)CC2)nc2c1nnn2Cc1cccc(Cl)c1	0	0	25.5	0	0	0	0
CC(C)N(c1ccccc1)c1ccc(NC(=O)COC(=O)CCN2C(=O)c3cccc([N+](=O)[O-])c3C2=O)cc1	0	0	29	0	0	74	60
COc1ccc(CC(=O)NCC(=O)N/N=C(/C)c2ccco2)cc1	0	0	0	0	0	-	-
COC(=O)c1cccc(NC(=O)/C=C/c2cccc([N+](=O)[O-])c2)c1	0	0	0	0	0	-	-
Nc1cccc(Oc2ccc3c(c2)C(=O)N(CCO)C3=O)c1	-	0	-	-	-	-	-
CC(C)(CO)NCc1ccccc1OCC(=O)Nc1ccccc1	0	0	0	0	0	-	-
O=C(O)CCn1c2ccccc2c2nc3ccccc3nc21	0	0	28	49	0	0	0
COCCCN1CCN(C2Cc3ccccc3Sc3ccc(Cl)cc32)CC1 (centres undefined)	0	0	24	0	0	0	34
CC(=O)c1c(C)[nH]c(C(=O)OCC(=O)Nc2cccc(S(=O)(=O)N(C)C)c2)c1C	0	0	0	0	0	-	-
Cc1c(C(C)(C)O)[nH]c2cc(C(F)(F)F)ccc12	0	0	0	0	0	-	-
COc1ccc(S(=O)(=O)NCCc2ccc(F)cc2)cc1	0	0	0	0	0	-	-
CN(C)c1ccc(/C=C/c2ccc3c4ccccc4ccc3[n+]2-c2ccccc2)cc1	-	18	43	-	-	79	78
COc1cc(OC)cc(C(=O)Nc2cccc3c2CCCC3)c1	0	0	32	0	0	0	0
CCOc1ccccc1CNC(=O)c1cc2occc2n1C	0	0	24.0	0	0	0	0
Cc1onc(-c2ccccc2)c1C(=O)Nc1ncc([N+](=O)[O-])s1	0	0	27	0	0	0	37
NS(=O)(=O)c1ccc2nc(NC(=O)Nc3ccc(F)cc3)sc2c1	0	0	34	0	0	50	0
O=C(NCc1ccccc1)c1cc(=O)c2ccccc2o1	0	0	22.3	0	0	0	0
O=[N+]([O-])c1ccc(Oc2ccc(OCc3ccccc3)cc2)nc1	0	0	61.4	0	0	39.9	60.9
CCN1C(=O)Cc2cc(S(=O)(=O)N3CCOCC3)ccc21	0	0	0	0	0	-	-
SMILES	CHO parental Ca	GalR3 antagonist	GPR7 antag	OX1R antag-1	OX1R antag-2	GPR7 antag conf	MCHR1 antagonist
COc1cc(CN2CCC(CO)(Cc3cccc(C(F)(F)F)c3)CC2)ccc1F	0	0	34.3	0	0	0	44.2
CC1CN(c2ccc([N+](=O)[O-])c(NCCOc3ccc(Cl)cc3)c2)CC(C)N1 (centres undefined)	-	0	37.5	-	-	62.4	68.9
CC(C)(C)c1cc(CN2CCCCC2)cc(C(C)(C)C)c1O	0	0	23	0	0	0	29
CC(=O)c1ccc(NC(=O)COC(=O)CCN2C(=O)c3cccc([N+](=O)[O-])c3C2=O)cc1	0	0	0	0	0	-	-
CCCCCC1CC(CC(=O)Nc2ccc([N+](=O)[O-])cc2)OC1=O (centres undefined)	0	0	25.0	0	0	0	42.0
CCOc1ccc(C2CC(c3ccccc3C)n3ncnc3N2)cc1 (centres undefined)	0	0	36.7	0	0	0	23.7
C=CCOc1ccc(CN(C)CC(O)COc2cccc3ccccc23)cc1 (centres undefined)	0	0	32.9	0	0	47.4	38.6
Cc1c(C(=O)NCc2cccc(Cl)c2)sc(=O)n1Cc1ccc(C(=O)N(C)C)cc1	-	0	-	-	-	-	-
C[C@H]1CC[C@H]2C(=O)N3[C@H](c4ccccc4Br)[C@@H](C)CC[C@H]3C(=O)N2[C@@H]1c1ccccc1Br	0	-	29	75	0	57	59
c1ccc(CNc2ncnc3sccc23)cc1	0	0	0	0	0	-	-
CC(=O)Nc1ccc(S(=O)(=O)N2CCN(CC3CC4C=CC3C4)CC2)cc1 (centres undefined)	0	0	0	0	0	-	-
COc1ccc(NC(=O)CCc2nnc3ccc(NCc4ccco4)nn23)cc1OC	0	0	0	0	0	-	-
CCCc1noc2c1/C(=N\O)CC(c1ccccc1)C2 (centres undefined)	0	0	23	0	0	41	23
CN(C)CCNC(=O)c1cc2c(s1)-c1ccc(Cl)cc1SC2	-	0	69.1	-	-	93.0	93.5
CC(=O)Nc1nc(-c2ccc([N+](=O)[O-])cc2)cs1	0	0	0	0	0	-	-
NC(N)=NS(=O)(=O)c1ccc(NC(=S)NC(=O)Cc2ccc(Cl)cc2)cc1	0	0	-	0	0	-	0
Cc1cc(N2CCOCC2)nc(NCc2ccccc2)n1	0	0	23.0	0	0	60.5	71.7
CN(C)/N=C/c1ccc(Sc2ccccc2[N+](=O)[O-])o1	0	0	0	0	0	-	-
CC(NC(=S)NC1CCCCC1)c1ccc(C(C)(C)C)cc1 (centres undefined)	0	0	25	0	0	40	61
O=C(c1cccs1)N1C[C@H](n2cc(C3CC3)nn2)[C@@H](O)C[C@@H]1c1ccc(Cl)cc1	-	0	-	-	-	-	-
O=C(NC1CCCc2c1cnn2-c1ccc(F)cc1F)c1ccccn1 (centres undefined)	0	0	0	0	0	-	-
COCCN(C(=O)Cc1cccs1)C(C(=O)NCc1ccc(OC)cc1)c1ccc(C)cc1 (centres undefined)	0	0	0	0	0	-	-
Cc1cc(N2CCOCC2)n2nc(C)c(-c3ccccc3Cl)c2n1	-	0	0	-	-	-	-
C=C(C)CSc1nnc(-c2cccc(S(=O)(=O)N(C)C)c2)n1-c1cc(OC)ccc1OC	0	0	32	0	0	35	0
Oc1ccc2ccccc2c1/C=N/Nc1ccccc1	0	0	0	0	0	-	-
Cc1nc(C(=O)Nc2ccc(Cl)cc2)nn1-c1ccc([N+](=O)[O-])cc1	0	0	31	0	0	0	0
Cc1noc(C)c1C(=O)Nc1nc(-c2cccs2)cs1	0	0	-	0	0	-	-

Screens as filed in PubChem BioAssay.
